From ChEMBL document CHEMBL4257500, “Design, synthesis and antimycobacterial activity of hybrid molecules combining pyrazinamide with a 4-phenylthiazol-2-amine scaffold” (Medchemcomm, 2018)
≈ marks a conversion by molar mass, not a printed value.

Key:
[1] = system: Mycobacterium avium; experiment: Antimycobacterial activity against Mycobacterium avium subsp. avium Chester ATCC 15769 incubated in dark for 5 days by Alamar Blue assay; type: functional; details: Chester ATCC 15769, 120 h
Summary of the method: (§1)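 Middlebrook 7H9 broth with 0.4% glycerol and 10% OADC, pH 6.6. Compounds in DMSO, final 100–1.56 µg/mL by twofold steps. Inoculum 0.5–1.0 McFarland in saline, diluted 10⁻¹. Static incubation at 37 °C, dark, humid, 5 days. Alamar Blue (resazurin/Tween 80) added, read after 24 h. MIC = lowest concentration preventing the blue-to-pink change by eye; turbidity also inspected. Isoniazid control.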

[2] = system: Mycobacterium tuberculosis; experiment: Antimycobacterial activity against Mycobacterium tuberculosis H37Rv ATCC 27294 incubated in dark for 5 days by Alamar Blue assay; type: functional; details: H37Rv ATCC 27294, 120 h; summary of the method: as §1
[3] = system: Mycolicibacterium smegmatis; experiment: Antimycobacterial activity against Mycobacterium smegmatis ATCC 607 incubated in dark for 48 hrs by resazurin assay; type: functional; details: ATCC 607, 48 h
Summary of the method: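 Broth microdilution in Middlebrook 7H9 with glycerol and OADC, pH 6.6. Inoculum 0.5–1.0 McFarland, diluted 1:20 in broth. Compounds in DMSO by binary dilution, final 3.91–500 µg/mL; DMSO ≤2.5% v/v. Sealed plates kept dark, 37 °C, no agitation. After 48 h, 0.01% resazurin added; read after a further 2.5 h. Run in duplicate.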

[4] = Solubility of compound in DMSO at 15 mg at 55 to 80 degC; type: physicochemical
[5] = system: Mycobacterium kansasii; experiment: Antimycobacterial activity against Mycobacterium kansasii Hauduroy ATCC 12478 incubated in dark for 5 days by Alamar Blue assay; type: functional, Mycobacterium kansasii ATCC 12478; details: 120 h
[6] = Selectivity index, ratio of IC50 for human HepG2 cells to MIC for Mycobacterium tuberculosis H37Rv ATCC 27294; type: toxicity; details: read-out: Selectivity Index
Summary of the method: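 SI = HepG2 IC50 / Mtb H37Rv MIC, with MIC converted to µM (µg/mL ÷ MW). HepG2 cells (passage 32–34) seeded at 1×10^4 per well. Treated after 24 h with 0.1–1000 µM depending on solubility, DMSO ≤1%, triplicates, 37 °C, 5% CO2, 24 h. Viability read by MTS-type reagent at 490 nm after 2 h. IC50 from nonlinear regression.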

[7] = system: HepG2; experiment: Cytotoxicity against human HepG2 cells assessed as decrease in cell viability after 24 hrs by MTS assay; type: cell-based; details: HepG2, 24 h
Summary of the method: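 HepG2 (passage 32–34) seeded at 1×10^4 cells/well and treated 24 h later. Compounds in DMSO, 0.1–1000 µM depending on solubility; DMSO ≤1%. Triplicates at 37 °C, 5% CO2 for 24 h. MTS reagent (CellTiter 96 AQueous One) for 2 h, absorbance at 490 nm. IC50 by nonlinear regression of absorbance relative to untreated cells.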

[8] = Solubility of compound in DMSO at 15 mg at room temperature; type: physicochemical
[9] = system: Mycobacterium tuberculosis; experiment: Antimycobacterial activity against Mycobacterium tuberculosis H37Rv assessed as growth inhibition at 6.25 ug/ml by BACTEC 460 radiometric assay relative to control; type: functional; details: read-out: GI
[10] = system: HepG2; experiment: Cytotoxicity against human HepG2 cells assessed as decrease in cell viability after 48 hrs by CellTox green assay; type: cell-based; details: HepG2, 48 h
Summary of the method: (§2)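 HepG2 seeded at 1×10^4 cells/well, dosed the next day with compounds in DMSO at 0.1–500 µM; DMSO ≤1%. Triplicates at 37 °C, 5% CO2. CellTox Green reagent added after 24 h exposure, 15 min at room temperature, fluorescence Ex 485/Em 520 nm. Reading repeated 24 h later for the 48 h value. IC50 by nonlinear regression against untreated control.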

[11] = system: HepG2; experiment: Cytotoxicity against human HepG2 cells assessed as decrease in cell viability after 24 hrs by CellTox green assay; type: cell-based; details: HepG2, 24 h; summary of the method: as §2

SMILES	MIC [1]	MIC [2]	MIC [3]	solubility [4]	MIC [5]	selectivity ratio [6]	IC50 [7]	solubility [8]	inhibition of growth at 6.25 µg/mL [9]	IC50 [10]	IC50 [11]
O=C(Nc1nc(-c2ccccn2)cs1)c1cnc(Cl)cn1	> 50 µg/mL	> 50 µg/mL	> 125 µg/mL	Soluble	> 50 µg/mL	–	–	–	–	–	–
COc1ccc(-c2csc(NC(=O)c3cnc(Cl)cn3)n2)cc1	> 50 µg/mL	4.5 µM	> 500 µg/mL	Soluble	> 50 µg/mL	> 16.7	> 75 µM	–	–	–	–
NNC(=O)c1ccncc1 [ISONIAZID]	6.25 to 12.5 µg/mL (≈ 45.6 to 91.1 µM)	0.1 to 0.2 µg/mL	7.8 to 15.6 µg/mL (≈ 56.9 to 114 µM)	–	12.5 to 25 µg/mL (≈ 91.1 to 182 µM)	–	–	Soluble	–	–	–
O=C(O)c1cn(C2CC2)c2cc(N3CCNCC3)c(F)cc2c1=O [CIPROFLOXACIN]	0.098 to 0.195 µg/mL (≈ 0.296 to 0.589 µM)	0.098 to 0.195 µg/mL	0.098 to 0.195 µg/mL (≈ 0.296 to 0.589 µM)	–	0.098 to 0.195 µg/mL (≈ 0.296 to 0.589 µM)	–	–	–	–	–	–
O=C(Nc1nccs1)c1cncc(Cl)n1	–	–	–	–	–	–	–	–	15 to 65%	–	–
O=C(Nc1nc(-c2ccccn2)cs1)c1cncc(Cl)n1	> 50 µg/mL	> 50 µg/mL	> 125 µg/mL	Soluble	> 50 µg/mL	–	–	–	–	–	–
O=C(Nc1nc(-c2ccccc2)cs1)c1cnccn1	–	> 50 µg/mL	> 250 µg/mL	–	> 50 µg/mL	–	–	Soluble	–	–	–
COc1ccc(-c2csc(NC(=O)c3cnc(Cl)cn3)n2)cc1OC	> 12.5 µg/mL	> 12.5 µg/mL	> 250 µg/mL	–	> 12.5 µg/mL	–	–	Insoluble	–	–	–
COc1ccc(-c2csc(NC(=O)c3cncc(Cl)n3)n2)cc1	> 12.5 µg/mL	4.5 µM	62.5 µg/mL (≈ 180 µM)	–	12.5 µg/mL (≈ 36 µM)	> 5.6	> 25 µM	Insoluble	–	–	–
O=C(Nc1nc(-c2ccc(F)cc2)cs1)c1cncc(Cl)n1	0.78 µg/mL (≈ 2.33 µM)	2.3 µM	> 250 µg/mL	–	0.78 µg/mL (≈ 2.33 µM)	> 21.5	> 50 µM	Soluble	–	> 50 µM	> 50 µM
O=C(Nc1nc(-c2ccc(Cl)cc2)cs1)c1cncc(Cl)n1	> 12.5 µg/mL	> 12.5 µg/mL	62.5 µg/mL (≈ 178 µM)	–	> 12.5 µg/mL	–	–	Soluble	–	–	–
O=C(Nc1nc(-c2ccc(Cl)cc2)cs1)c1cnccn1	> 12.5 µg/mL	> 12.5 µg/mL	62.5 µg/mL (≈ 197 µM)	–	> 12.5 µg/mL	–	–	Insoluble	–	–	–
Cc1csc(NC(=O)c2cncc(Cl)n2)n1	–	–	–	–	–	–	–	–	15 to 65%	–	–
O=C(Nc1nc(-c2ccc(Cl)cc2)cs1)c1cnc(Cl)cn1	> 50 µg/mL	> 50 µg/mL	> 500 µg/mL	–	> 50 µg/mL	–	–	Soluble	–	–	–
CO[C@H]1/C=C/O[C@@]2(C)Oc3c(C)c(O)c4c(O)c(c(/C=N/N5CCN(C)CC5)c(O)c4c3C2=O)NC(=O)/C(C)=C\C=C\[C@H](C)[C@H](O)[C@@H](C)[C@@H](O)[C@@H](C)[C@H](OC(C)=O)[C@@H]1C [RIFAMPIN]	0.78 to 1.56 µg/mL (≈ 0.948 to 1.9 µM)	0.78 to 1.56 µg/mL	0.78 to 1.56 µg/mL (≈ 0.948 to 1.9 µM)	–	0.78 to 1.56 µg/mL (≈ 0.948 to 1.9 µM)	–	–	–	–	–	–
Cc1cnc(NC(=O)c2cncc(Cl)n2)s1	–	–	–	–	–	–	–	–	15 to 65%	–	–
COc1ccc(-c2csc(NC(=O)c3cnccn3)n2)cc1	> 100 µg/mL	> 100 µg/mL	> 250 µg/mL	–	> 100 µg/mL	–	–	Soluble	–	–	–
Cc1cnc(NC(=O)c2cnc(C(C)(C)C)c(Cl)n2)s1	–	–	–	–	–	–	–	–	15 to 65%	–	–
O=C(Nc1nc(-c2ccccc2)cs1)c1cncc(Cl)n1	–	> 50 µg/mL	> 500 µg/mL	Soluble	> 50 µg/mL	–	–	–	–	–	–
COc1ccc(-c2csc(NC(=O)c3cnccn3)n2)cc1OC	> 50 µg/mL	> 50 µg/mL	> 125 µg/mL	–	> 50 µg/mL	–	–	Soluble	–	–	–
COc1ccc(-c2csc(NC(=O)c3cncc(Cl)n3)n2)cc1OC	> 12.5 µg/mL	4.1 µM	> 125 µg/mL	–	> 12.5 µg/mL	> 6	> 25 µM	Insoluble	–	–	–
O=C(Nc1nc(-c2ccc(F)cc2)cs1)c1cnc(Cl)cn1	> 50 µg/mL	9.4 µM	> 500 µg/mL	–	12.5 µg/mL (≈ 37.3 µM)	2.7	24.8 µM	Soluble	–	18.1 µM	22.4 µM
O=C(Nc1nc(-c2ccc(F)cc2)cs1)c1cnccn1	> 12.5 µg/mL	> 12.5 µg/mL	> 250 µg/mL	–	> 12.5 µg/mL	–	–	Insoluble	–	–	–
O=C(Nc1nc(-c2ccccn2)cs1)c1cnccn1	> 50 µg/mL	22.1 µM	> 125 µg/mL	Soluble	> 50 µg/mL	> 1.1	> 25 µM	–	–	–	–
O=C(Nc1nc(-c2ccccc2)cs1)c1cnc(Cl)cn1	> 100 µg/mL	> 100 µg/mL	> 500 µg/mL	Soluble	> 100 µg/mL	–	–	–	–	–	–
CC(C)(C)c1ncc(C(=O)Nc2nccs2)nc1Cl	–	–	–	–	–	–	–	–	15 to 65%	–	–
Cc1csc(NC(=O)c2cnc(C(C)(C)C)c(Cl)n2)n1	–	–	–	–	–	–	–	–	15 to 65%	–	–
